From ChEMBL document CHEMBL3259727, “Cathepsin C inhibitors: property optimization and identification of a clinical candidate” (J Med Chem, 2014)
Activity calls are given as the source filed them. The calls are words filed in the database; no cut-off is given here.

What was measured:
[1] = Dissociation constant, pKa of the compound; type: physicochemical
[2] = target: T1, Cathepsin K (Homo sapiens) (UniProt P43235); assay: (§1) Inhibition of Cathepsin K (unknown origin)
T1 sequence (whole entry): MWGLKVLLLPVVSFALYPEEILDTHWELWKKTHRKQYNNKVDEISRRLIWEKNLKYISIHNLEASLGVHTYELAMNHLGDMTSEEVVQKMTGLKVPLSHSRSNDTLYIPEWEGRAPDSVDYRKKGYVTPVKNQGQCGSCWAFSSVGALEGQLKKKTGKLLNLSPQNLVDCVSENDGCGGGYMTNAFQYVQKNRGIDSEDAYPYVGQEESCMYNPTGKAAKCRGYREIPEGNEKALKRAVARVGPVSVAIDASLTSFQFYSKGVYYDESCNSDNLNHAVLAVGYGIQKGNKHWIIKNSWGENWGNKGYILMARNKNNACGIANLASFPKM

Dipeptidyl peptidase 1 [3] = target: T2, Dipeptidyl peptidase 1 (Homo sapiens, UniProt P53634); assay: Inhibition of cathepsin C in human THP1 cells assessed as inhibition of H-Gly-Phe-AFC cleavage by fluorescence assay; type: cell-based, THP-1
Summary of the method: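 Cellular CatC activity in human THP1 cells measured as cleavage of fluorogenic substrate H-Gly-Phe-AFC; pIC50 determined.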

[4] = Intrinsic clearance in human microsomes; type: ADME, Microsome
Summary of the method: (§2)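 Intrinsic clearance (Clint) determined in human liver microsome and rat hepatocyte preparations.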

Dipeptidyl peptidase 1 [5] = target: T2, Dipeptidyl peptidase 1; assay: Inhibition of recombinant human cathepsin C using H-Gly-Arg-AMC as substrate preincubated for 30 mins before substrate addition measured after 60 mins by fluorescence assay
[6] = Intrinsic clearance in rat hepatocytes assessed per million cells; type: ADME, cell-based, Hepatocyte; conditions: read-out: CLH; summary of the method: as §2
[7] = target: Voltage-gated inwardly rectifying potassium channel KCNH2 (Homo sapiens, UniProt Q12809); assay: Inhibition of human ERG by electrophysiology assay
[8] = Lipophilicity, log D of the compound; type: physicochemical; conditions: octanol/water
Cathepsin K = target: T3, Cathepsin K (Homo sapiens, UniProt P43235); assay: as §1
T3 sequence (P43235 whole entry): T1 sequence (whole entry)

Cathepsin B = Cathepsin B (Homo sapiens, UniProt P07858); assay: Inhibition of Cathepsin B (unknown origin)
Cathepsin S = Cathepsin S (Homo sapiens, UniProt P25774); assay: Inhibition of Cathepsin S (unknown origin)
[9] = Induction of phospholipid accumulation in rat hepatoma cells; type: cell-based
Procathepsin L = Procathepsin L (Homo sapiens, UniProt P07711); assay: Inhibition of Cathepsin L (unknown origin)
[10] = Volume of distribution at steady state in mouse; type: ADME, organism-based; conditions: in vivo, read-out: Vdss
Rattus norvegicus [11] = organism: Rattus norvegicus; assay: Toxicity in rat assessed as liver cholangitis; type: organism-based; conditions: in vivo
Leukotriene B4 receptor [12] = target: T4, Leukotriene B4 receptor (Homo sapiens, UniProt Q9NPC1+Q15722); assay: Binding affinity to leukotriene B4 receptor (unknown origin) at 10 uM; type: protein assay
Summary of the method: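 Screened at 10 μM in a human LTB4 binding assay within a panel of over 170 assays; percent inhibition reported.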

[13] = Volume of distribution at steady state in dog; type: ADME, organism-based, Canis lupus familiaris; conditions: in vivo, read-out: Vdss
[14] = Half life in rat; type: ADME, organism-based; conditions: in vivo
Leukotriene B4 receptor [15] = target: T4, Leukotriene B4 receptor; assay: Binding affinity to leukotriene B4 receptor (unknown origin); type: protein assay
[16] = Bioavailability in mouse; type: ADME, organism-based; conditions: in vivo
[17] = Volume of distribution at steady state in rat; type: ADME, organism-based; conditions: in vivo, read-out: Vdss
Rattus norvegicus [18] = organism: Rattus norvegicus; assay: Toxicity in rat assessed as foci of foaming macrophages in lung; type: organism-based
[19] = Half life in mouse; type: ADME, organism-based; conditions: in vivo
[20] = Clearance in rat; type: ADME, organism-based; conditions: in vivo
Rattus norvegicus [21] = organism: Rattus norvegicus; assay: Toxicity in rat assessed as liver vacuolation; type: organism-based; conditions: in vivo
[22] = Clearance in mouse; type: ADME, organism-based; conditions: in vivo
[23] = Bioavailability in rat; type: ADME, organism-based; conditions: in vivo
[24] = Half life in dog; type: ADME, organism-based, Canis lupus familiaris; conditions: in vivo
[25] = Bioavailability in dog; type: ADME, organism-based, Canis lupus familiaris; conditions: in vivo
Rattus norvegicus [26] = organism: Rattus norvegicus; assay: Toxicity in rat assessed as liver hypertrophy; type: organism-based; conditions: in vivo
[27] = Clearance in dog; type: ADME, organism-based, Canis lupus familiaris; conditions: in vivo
[28] = target: T1, Cathepsin K (Homo sapiens); assay: Inhibition of Cathepsin K (unknown origin) at 10 uM
Hepatocyte [29] = assay: Metabolic stability in human hepatocytes assessed per compound oxidation by LC-MS/MS analysis; type: ADME, cell-based
Plasma [30] = assay: Stability in human plasma; type: ADME, cell-free
Hepatocyte [31] = assay: Metabolic stability in rat hepatocytes assessed per compound oxidation by LC-MS/MS analysis; type: ADME, cell-based
Plasma [32] = assay: Stability in rat plasma; type: ADME, cell-free

Sequence of Cathepsin S (P25774 whole entry): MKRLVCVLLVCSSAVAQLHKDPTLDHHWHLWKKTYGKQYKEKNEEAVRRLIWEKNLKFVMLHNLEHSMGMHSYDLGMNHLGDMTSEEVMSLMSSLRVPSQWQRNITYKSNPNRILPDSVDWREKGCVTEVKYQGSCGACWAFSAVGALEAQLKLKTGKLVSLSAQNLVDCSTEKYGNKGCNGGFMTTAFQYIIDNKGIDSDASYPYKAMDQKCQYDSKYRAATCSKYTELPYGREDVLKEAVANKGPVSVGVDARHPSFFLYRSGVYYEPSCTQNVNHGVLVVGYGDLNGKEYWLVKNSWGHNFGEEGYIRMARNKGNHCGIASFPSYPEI
Sequence of Voltage-gated inwardly rectifying potassium channel KCNH2 (Q12809 whole entry): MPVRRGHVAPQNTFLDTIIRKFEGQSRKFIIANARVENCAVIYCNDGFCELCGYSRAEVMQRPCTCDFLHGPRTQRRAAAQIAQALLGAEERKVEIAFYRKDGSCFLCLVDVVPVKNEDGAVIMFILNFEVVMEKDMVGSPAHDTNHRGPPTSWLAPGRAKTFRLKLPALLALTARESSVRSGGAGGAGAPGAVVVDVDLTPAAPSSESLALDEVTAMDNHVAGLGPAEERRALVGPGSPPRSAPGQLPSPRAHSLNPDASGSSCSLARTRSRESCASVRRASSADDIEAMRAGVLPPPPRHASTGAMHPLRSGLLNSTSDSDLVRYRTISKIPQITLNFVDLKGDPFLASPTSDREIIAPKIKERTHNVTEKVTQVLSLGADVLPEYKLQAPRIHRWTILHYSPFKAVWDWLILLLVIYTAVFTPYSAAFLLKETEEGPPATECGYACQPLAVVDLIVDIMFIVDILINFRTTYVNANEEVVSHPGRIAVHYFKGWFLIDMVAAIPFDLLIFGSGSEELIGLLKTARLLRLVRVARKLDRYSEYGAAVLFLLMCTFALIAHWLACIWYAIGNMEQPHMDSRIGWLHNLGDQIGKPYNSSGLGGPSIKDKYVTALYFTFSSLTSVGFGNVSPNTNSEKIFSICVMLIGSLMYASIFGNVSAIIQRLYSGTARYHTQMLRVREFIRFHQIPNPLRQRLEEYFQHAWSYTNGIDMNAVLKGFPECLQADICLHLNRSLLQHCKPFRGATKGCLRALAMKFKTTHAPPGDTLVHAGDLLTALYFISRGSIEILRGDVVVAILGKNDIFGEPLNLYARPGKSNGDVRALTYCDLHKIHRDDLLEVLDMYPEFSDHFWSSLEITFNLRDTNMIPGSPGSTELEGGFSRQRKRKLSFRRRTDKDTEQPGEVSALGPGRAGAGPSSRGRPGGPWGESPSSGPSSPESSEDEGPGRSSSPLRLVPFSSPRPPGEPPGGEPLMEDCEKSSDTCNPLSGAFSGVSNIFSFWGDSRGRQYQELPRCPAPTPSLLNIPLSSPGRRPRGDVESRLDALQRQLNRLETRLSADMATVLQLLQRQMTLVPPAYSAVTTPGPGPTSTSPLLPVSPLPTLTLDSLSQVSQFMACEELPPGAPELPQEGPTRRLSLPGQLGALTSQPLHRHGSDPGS
Sequence of Procathepsin L (P07711 whole entry): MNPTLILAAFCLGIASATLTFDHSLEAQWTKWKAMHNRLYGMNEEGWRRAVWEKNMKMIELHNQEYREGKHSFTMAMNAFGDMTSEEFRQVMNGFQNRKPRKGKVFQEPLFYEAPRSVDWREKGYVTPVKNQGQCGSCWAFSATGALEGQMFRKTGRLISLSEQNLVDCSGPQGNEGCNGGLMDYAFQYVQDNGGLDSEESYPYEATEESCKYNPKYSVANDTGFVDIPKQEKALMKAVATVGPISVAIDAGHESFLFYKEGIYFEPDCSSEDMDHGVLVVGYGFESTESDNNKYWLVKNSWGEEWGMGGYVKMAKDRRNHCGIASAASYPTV
T2 sequence (P53634 25-134 limits assumed): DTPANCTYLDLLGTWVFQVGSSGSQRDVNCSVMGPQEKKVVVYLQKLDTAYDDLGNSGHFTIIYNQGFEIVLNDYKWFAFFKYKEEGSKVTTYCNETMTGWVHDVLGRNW
T2 sequence (P53634 231-394 limits assumed): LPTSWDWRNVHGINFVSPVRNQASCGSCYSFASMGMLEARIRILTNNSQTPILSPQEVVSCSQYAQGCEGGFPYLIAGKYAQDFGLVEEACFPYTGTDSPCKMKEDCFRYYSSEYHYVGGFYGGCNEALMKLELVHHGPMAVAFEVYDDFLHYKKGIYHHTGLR
T2 sequence (P53634 395-463 limits assumed): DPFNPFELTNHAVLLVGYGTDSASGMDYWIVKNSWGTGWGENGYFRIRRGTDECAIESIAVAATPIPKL
T4 sequence (Q15722 whole entry, looked up): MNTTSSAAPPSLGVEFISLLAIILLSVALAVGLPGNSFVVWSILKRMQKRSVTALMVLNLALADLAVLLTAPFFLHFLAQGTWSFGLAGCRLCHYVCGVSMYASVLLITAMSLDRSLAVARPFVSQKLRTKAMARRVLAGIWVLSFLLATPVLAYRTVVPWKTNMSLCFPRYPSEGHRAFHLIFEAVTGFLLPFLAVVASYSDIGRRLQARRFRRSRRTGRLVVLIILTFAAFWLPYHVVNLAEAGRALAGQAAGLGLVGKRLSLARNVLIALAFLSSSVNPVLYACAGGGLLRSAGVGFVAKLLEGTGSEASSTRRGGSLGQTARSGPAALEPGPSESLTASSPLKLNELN
T4 sequence (Q9NPC1 whole entry, looked up): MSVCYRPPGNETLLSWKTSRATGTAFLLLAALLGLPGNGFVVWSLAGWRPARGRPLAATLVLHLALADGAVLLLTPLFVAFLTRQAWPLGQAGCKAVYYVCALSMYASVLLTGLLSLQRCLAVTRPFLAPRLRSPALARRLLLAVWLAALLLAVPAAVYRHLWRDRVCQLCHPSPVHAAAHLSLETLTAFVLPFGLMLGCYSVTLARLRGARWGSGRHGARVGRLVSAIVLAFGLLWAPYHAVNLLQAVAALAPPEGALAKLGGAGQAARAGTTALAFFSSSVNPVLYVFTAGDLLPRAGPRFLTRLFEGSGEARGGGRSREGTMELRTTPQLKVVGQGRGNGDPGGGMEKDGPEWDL

SMILES	pKa [1]	IC50 (Dipeptidyl peptidase 1 [3])	microsomal CLint [4]	IC50 (Dipeptidyl peptidase 1 [5])	hepatocyte CLint [6]	IC50 [7]	logD [8]	IC50 (Cathepsin K)	IC50 (Cathepsin B)	IC50 (Cathepsin S)	EC50 [9]	IC50 (Procathepsin L)	also measured
N#C[C@H](Cc1ccc(-c2ccccc2)cc1)NC(=O)C1(N)CCOCC1	5.4	0.0316 µM	> 150 µL/min/mg	0.002 µM	> 150 µL/min/1e6 cells	> 33 µM	2.3						inhibition [2]: inactive
CS(=O)(=O)c1cccc(-c2ccc(C[C@@H](C#N)NC(=O)C3(N)CCOCC3)cc2)c1	6.3	0.00794 µM	< 3 µL/min/mg	0.000794 µM	< 3 µL/min/1e6 cells	> 33 µM	0.8						inhibition [2]: inactive
N#Cc1ccc(-c2ccc(C[C@@H](C#N)NC(=O)[C@@H]3C[C@@H](O)CCN3)cc2)cc1	7.6	0.0126 µM	< 3 µL/min/mg	0.00501 µM	4 µL/min/1e6 cells	> 33 µM	1.4	6.31 µM	> 10 µM	> 10 µM	75 µM	> 10 µM	
CN1Cc2cc(-c3ccc(C[C@@H](C#N)NC(=O)[C@@H]4C[C@@H](O)CCN4)cc3)ccc2C1=O		0.0398 µM	< 4 µL/min/mg	0.00398 µM	< 4 µL/min/1e6 cells	> 33 µM	0.5	7.94 µM	> 10 µM	> 10 µM	> 120 µM	> 10 µM	
N#Cc1ccc(-c2ccc(C[C@@H](C#N)NC(=O)C3(N)CCOCC3)cc2)cc1	5.8		3.6 µL/min/mg		2.9 µL/min/1e6 cells	26 µM	1.9	> 10 µM	> 10 µM	> 10 µM	> 100 µM	> 10 µM	Vd [10]: 1.6 L/kg; Activity (Rattus norvegicus [11]): Non-toxic; inhibition (Leukotriene B4 receptor [12]): 69%; Vd [13]: 1.4 L/kg; half-life [14]: 3.5 h; IC50 (Leukotriene B4 receptor [15]): 2 µM; bioavailability [16]: 95%; Vd [17]: 1.9 L/kg; Activity (Rattus norvegicus [18]): Non-toxic; half-life [19]: 2 h; clearance [20]: 0.54 L/h/kg; Activity (Rattus norvegicus [21]): Non-toxic; clearance [22]: 0.54 L/h/kg; bioavailability [23]: 92%; half-life [24]: 11.6 h; bioavailability [25]: 72%; Activity (Rattus norvegicus [26]): Non-toxic; clearance [27]: 0.12 L/h/kg
N#Cc1ccc(-c2ccc(C[C@@H](C#N)NC(=O)[C@@H]3CCCCN3)cc2)cc1	8.4	0.01 µM	< 4 µL/min/mg	0.0398 µM	< 3 µL/min/1e6 cells	1.4 µM	2.7	1 µM	> 10 µM	> 10 µM	9 µM	> 10 µM	Activity (Rattus norvegicus [11]): Toxic; half-life [14]: 4.5 h; Vd [17]: 5.6 L/kg; Activity (Rattus norvegicus [18]): Toxic; clearance [20]: 0.96 L/h/kg; Activity (Rattus norvegicus [21]): Toxic; bioavailability [23]: 75%; Activity (Rattus norvegicus [26]): Toxic
CC[C@H](N)C(=O)N[C@H](C#N)Cc1ccc(-c2ccccc2)cc1		0.0631 µM		0.002 µM									
CSc1cc(-c2ccc(C[C@@H](C#N)NC(=O)[C@@H]3CCCCN3)cc2)ccc1C#N		0.001 µM	7 µL/min/mg	0.00398 µM	13 µL/min/1e6 cells	2.7 µM		0.398 µM	> 10 µM	> 10 µM		> 10 µM	
CN1Cc2cc(-c3ccc(C[C@@H](C#N)NC(=O)[C@@H]4CCCCN4)cc3)ccc2C1=O	7.1	0.00794 µM	< 3 µL/min/mg	0.0251 µM	5 µL/min/1e6 cells		1	0.251 µM	> 10 µM	> 10 µM		> 10 µM	
CN1Cc2ccc(-c3ccc(C[C@@H](C#N)NC(=O)C4(N)CCOCC4)cc3)cc2C1=O	6.3	0.0501 µM	< 3 µL/min/mg		41 µL/min/1e6 cells	> 33 µM	1.1	7.94 µM					inhibition [28]: 50%
N#Cc1ccc(-c2ccc(C[C@@H](C#N)NC(=O)C3(N)CCCCC3)cc2)cc1	7.1	0.00316 µM	20 µL/min/mg	0.00251 µM	15 µL/min/1e6 cells	9 µM	2.9						
N#C[C@H](Cc1ccc(-c2ccccc2)cc1)NC(=O)[C@@H]1CCCCN1		0.158 µM			> 150 µL/min/1e6 cells								Stability (Hepatocyte [29]): Unstable; Stability (Plasma [30]): Stable; Stability (Hepatocyte [31]): Unstable; Stability (Plasma [32]): Stable
